High-throughput results as filed in PubChem BioAssay.
UCH37 DUB inh – blocks the human deubiquitinase UCH37; purified proteasome/UCH37, Ub-AMC cleavage fluorescence; inhibition, % (no concentration beside the values); Q9Y5K5; AID 588478; 330,000 tested, 0.33% active;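 active means mean inhibition over replicate wells above about 20%, limit read from the data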;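 further: 0% = compound-free wells with enzyme and 100% = wells lacking proteasome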
Target sequence (Q9Y5K5 whole entry, looked up): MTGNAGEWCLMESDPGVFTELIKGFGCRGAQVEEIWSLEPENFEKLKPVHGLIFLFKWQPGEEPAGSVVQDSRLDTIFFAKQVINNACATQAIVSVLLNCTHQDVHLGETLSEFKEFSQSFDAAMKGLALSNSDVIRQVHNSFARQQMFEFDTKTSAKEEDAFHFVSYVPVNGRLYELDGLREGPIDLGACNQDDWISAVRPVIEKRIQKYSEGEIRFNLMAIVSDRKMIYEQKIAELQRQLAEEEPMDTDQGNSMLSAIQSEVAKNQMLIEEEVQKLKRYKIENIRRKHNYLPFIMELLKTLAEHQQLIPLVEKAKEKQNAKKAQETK
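Material: human UCH37 enzyme supplied as purified proteasome complex / Amount: 0.15 nM proteasome as dispensed / Buffer or medium: pH 7.4 Tris-HCl (50 mM) with ovalbumin, ATP-MgCl2, DTT / Times: preincubation 30 min, reaction 25 min, room temperature / Technique: AMC fluorescence from Ub-AMC cleavage, excitation 355 nm, emission 460 nm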
Neddyl block – blocks human cullin neddylation; P61081+Q13564; TR-FRET cullin neddylation, biochemical; inhibition, % at 25 µM; 360,000 tested, 0.58% active; in the data active means inhibition above about 36%
SUMO HTRF inh – blocks human SUMOylation mediated by UBC9 | P63279 | HTRF SUMOylation assay, SAE1/SAE2 + UBC9, in vitro | inhibition, % at 35 µM | 290,000 tested, 0.36% active | AID 2006; in the data active means inhibition above about 50%, passing the limit was not always enough
Target sequence (P63279 whole entry, looked up): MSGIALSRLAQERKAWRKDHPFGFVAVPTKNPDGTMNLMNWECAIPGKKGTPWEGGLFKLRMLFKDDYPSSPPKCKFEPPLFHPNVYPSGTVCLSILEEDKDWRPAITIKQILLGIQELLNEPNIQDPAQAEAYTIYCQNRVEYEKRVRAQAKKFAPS
Fh CTSL1 inh – cathepsin L1 inhibition, PFM18AAP counter-screen; recombinant F. hepatica cathepsin L1, Z-Leu-Arg-MCA fluorescence; inhibition, % at 5.96 µM; 300,000 tested, 0.49% active;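 active means inhibition above the mean of all tested compounds plus 3 SD, set per screening campaign, cut at about 17% in these data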;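 further: 0% = plate median of test compound wells and 100% = 1 µM Z-Phe-Ala-diazomethylketone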
Neddyl inh conf – cullin neddylation inhibition, confirmation | 1,800 tested, 13% active | TR-FRET cullin neddylation biochemical assay | shares compounds with Neddyl block | calls only at 25 µM; in the data active means inhibition above about 40%;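 further: neddylation substrate is the cullin 1 ring ligase complex with SKP2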
An asterisk follows results filed as active; ! = not confirmed by another sample. Rows were chosen to be rich in hits. Some 1.4% of all compounds tested hit in one or more screens of this group.

How did C=CC[N+](C)(C)CCCNC(=O)C=NO do in these assays?
UCH37 DUB inh: 5.3

Results for CCOCCCn1c(=NC(=O)c2cccnc2)c(C(=O)OCC)cc2c(=O)n3ccccc3nc21 ?
UCH37 DUB inh: -202.4; SUMO HTRF inh: 34.6; Fh CTSL1 inh: 5.2; Neddyl inh conf: active

How did CCOC(=O)C1=C(O)/C(=C/c2ccc(-c3ccccc3C(=O)O)o2)SC1=Nc1ccc(C)cc1 do in these assays?
Neddyl block: 17.7

How did COc1ccc(-c2cc(C(F)(F)F)nc(-n3ccnc3)n2)cc1 do in these assays?
UCH37 DUB inh: -22.4; Neddyl block: 45.1*; SUMO HTRF inh: 12.9; Fh CTSL1 inh: 3.8; Neddyl inh conf: inactive

How did N#C/C(=C/c1ccc(N2CCCCC2)o1)C(=O)Nc1ccc(Cl)cc1 do in these assays?
UCH37 DUB inh: 0.0; Neddyl block: -30.6; SUMO HTRF inh: 20.1; Fh CTSL1 inh: 3.5

Results for Nc1nnnn1CC(=O)NN=C/C=C/c1ccccc1 ?
UCH37 DUB inh: 3.2

How did COc1cccc2c(=O)cc(C)n(CC(=O)Nc3cccc(C)c3)c12 do in these assays?
UCH37 DUB inh: -22.0; Neddyl block: 43.8*; SUMO HTRF inh: 5.6; Fh CTSL1 inh: -9.1; Neddyl inh conf: inactive

Results for CC1=[N+](C)c2ccc3ccccc3c2C1(C)C ?
UCH37 DUB inh: -6.0; Neddyl block: 44.1*; SUMO HTRF inh: 16.0; Fh CTSL1 inh: -0.1

What do the screens show for `CCOC(=O)/C(=C/C=C1\Sc2cc(OCC)c(OCC)cc2N1CC)C(C)=O`?
UCH37 DUB inh: 7.3; Neddyl block: -495.1; SUMO HTRF inh: 30.1; Fh CTSL1 inh: 3.1

How did O=c1c(-c2ccccc2)coc2c(CN3CCCC3)c(O)ccc12 do in these assays?
UCH37 DUB inh: inactive; SUMO HTRF inh: 50.3*; Fh CTSL1 inh: 0.1

What do the screens show for `COc1ccc2cc(C(=O)C3CCCN(C(=O)/C=C/c4ccccn4)C3)ccc2c1` (stereo not given)?
UCH37 DUB inh: -45.8; Neddyl block: 52.8*; SUMO HTRF inh: 26.3; Fh CTSL1 inh: 3.7; Neddyl inh conf: inactive

How did COC(=O)c1ccc(COc2ccc3ccc(=O)oc3c2)o1 do in these assays?
UCH37 DUB inh: -45.5; Neddyl block: 40.2*; SUMO HTRF inh: 14.2; Neddyl inh conf: inactive

What do the screens show for `CC(C)(C)c1ccc(C(=O)Nc2ccc3c(c2)C(=O)NC3=O)cc1`?
UCH37 DUB inh: -235.1; SUMO HTRF inh: 15.7; Fh CTSL1 inh: -2.0

How did COCCCNC(=O)/C(C#N)=C/c1c(N2CCN(c3ccc(OC)cc3)CC2)nc2c(C)cccn2c1=O do in these assays?
UCH37 DUB inh: 8.4; Neddyl block: 54.9*; SUMO HTRF inh: 10.9; Fh CTSL1 inh: 4.0; Neddyl inh conf: inactive

How did NC(=O)N/N=C\c1cc(Br)ccc1O do in these assays?
Neddyl block: 41.3*; SUMO HTRF inh: 8.4; Fh CTSL1 inh: -0.2; Neddyl inh conf: inactive

What do the screens show for `NC(=O)c1cc2ccc(O)cc2oc1=Nc1ccccc1`?
UCH37 DUB inh: -102.0; Neddyl block: 53.6*; SUMO HTRF inh: -3.4; Neddyl inh conf: inactive

Results for COCCCNC(=S)NN=Cc1ccc(OC)cc1 ?
UCH37 DUB inh: 6.2

Results for COc1ccc(NC(=O)NNC(=O)c2ccc3ccccc3c2O)cc1OC ?
UCH37 DUB inh: -150.5; Neddyl block: 34.6*; SUMO HTRF inh: -5.9; Fh CTSL1 inh: -3.2; Neddyl inh conf: inactive

Results for COC(=O)c1nc2cc3c(cc2c(C)c1C(=O)OC)OCO3 ?
UCH37 DUB inh: -154.1; Neddyl block: 57.5*; SUMO HTRF inh: 22.1; Fh CTSL1 inh: 2.1; Neddyl inh conf: active

What do the screens show for `COc1ccc(-c2cnc3c(NC(C)=O)cc(-c4cc(F)ccc4OC)cn23)cc1OC`?
Neddyl block: 44.3*; Neddyl inh conf: inactive

How did CC(=NNC(=O)Cn1nc(C)c([N+](=O)[O-])c1C)c1ccc(Cl)s1 do in these assays?
UCH37 DUB inh: 3.5

Results for CCNC(=O)/C(C#N)=C/c1c(N2CCCCCC2)nc2ccccn2c1=O ?
UCH37 DUB inh: 3.4; SUMO HTRF inh: 5.4; Fh CTSL1 inh: 3.1

Results for Cc1csc(N2CCN(c3cc4c(cc3Cl)nc(-c3ccncc3)n4CCCN3CCCC3)CC2)n1 ?
UCH37 DUB inh: 4.1; Neddyl block: 29.8*; SUMO HTRF inh: 7.1; Fh CTSL1 inh: -0.8; Neddyl inh conf: inactive

What do the screens show for `CC(Oc1ccc(C(C)(C)C)cc1)c1ccnc2nc(N=CN(C)C)nn12` (stereo not given)?
UCH37 DUB inh: -58.3

Results for CC(=NNC(=O)c1nnn(-c2nonc2N)c1-c1cccs1)c1cccc(O)c1 ?
UCH37 DUB inh: 2.0

How did O=c1[nH]c2ccc(S(=O)(=O)N3CCN(C4CCCCC4)CC3)cc2[nH]c1=O do in these assays?
UCH37 DUB inh: -25.5; Neddyl block: 39.5*; SUMO HTRF inh: 18.2; Fh CTSL1 inh: 1.9

How did COC(=O)Oc1ccc(C=NNC(=O)CSCc2ccccc2Br)cc1OC do in these assays?
UCH37 DUB inh: 4.3

How did O=C(COc1ccc2c3c(c(=O)oc2c1)CCCC3)NCCN1CCOCC1 do in these assays?
UCH37 DUB inh: -35.2; Neddyl block: 51.7*; Fh CTSL1 inh: 2.9; Neddyl inh conf: inactive

Results for O=C(CNC(=O)c1ccccc1F)OCC(=O)N1CCCc2ccccc21 ?
UCH37 DUB inh: 0.6; Neddyl block: 1.2; SUMO HTRF inh: -9.4; Fh CTSL1 inh: 1.4

How did CCOc1c(C)cc(-c2ncccc2O)cc1C do in these assays?
UCH37 DUB inh: -142.4; Neddyl block: 45.2*!; SUMO HTRF inh: 20.7; Fh CTSL1 inh: 1.0; Neddyl inh conf: inactive

What do the screens show for `O=S(=O)(c1ccc(Cl)cc1)N1CCN(c2ccc(N3CCOCC3)nn2)CC1`?
UCH37 DUB inh: -34.2; Neddyl block: 43.3*; SUMO HTRF inh: 12.5; Fh CTSL1 inh: 1.0; Neddyl inh conf: inactive

What do the screens show for `NC(=O)C1CCN(C(=O)COc2ccc3c4c(c(=O)oc3c2)CCCC4)CC1`?
UCH37 DUB inh: -64.3; SUMO HTRF inh: 20.4; Fh CTSL1 inh: -1.4

What do the screens show for `COc1ccccc1NC(=O)NNC(=O)c1ccc2ccccc2c1O`?
UCH37 DUB inh: -105.7; Neddyl block: 39.7*; SUMO HTRF inh: 1.7; Neddyl inh conf: inactive

What do the screens show for `Cc1ccc(C)c(NC(=O)/C(C#N)=C/c2cn(CC(=O)NCc3ccco3)c3ccccc23)c1`?
UCH37 DUB inh: -143.8; SUMO HTRF inh: 53.7*; Fh CTSL1 inh: 4.5

What do the screens show for `Cc1ccc(/C=C/C(=O)OCC(=O)Nc2ccccc2Sc2ccccc2)cc1`?
UCH37 DUB inh: 1.8; Neddyl block: -0.7; SUMO HTRF inh: 12.6; Fh CTSL1 inh: -4.9

How did Cc1ccccc1NC(=O)NNC(=O)c1ccc2ccccc2c1O do in these assays?
UCH37 DUB inh: -101.5; Neddyl block: 42.4*; SUMO HTRF inh: -11.6; Fh CTSL1 inh: 2.0; Neddyl inh conf: active

What do the screens show for `CN(C)/C=C1/Sc2ccccc2C1=O`?
UCH37 DUB inh: 1.6; Neddyl block: 0.0; SUMO HTRF inh: -6.9; Fh CTSL1 inh: 4.9

Results for CCOc1cc(C=NNC(=O)c2ccccc2OCc2ccc(F)cc2)ccc1O ?
UCH37 DUB inh: -4.9

Results for Cc1[nH]n(-c2ccccc2)c(=O)c1C(c1ccc(C(=O)O)cc1)c1c(C)[nH]n(-c2ccccc2)c1=O ?
UCH37 DUB inh: 8.1; Neddyl block: -1.8; SUMO HTRF inh: 76.3; Fh CTSL1 inh: -1.5

What do the screens show for `Nc1ncnc2c1CN(Cc1ccccc1)CC2`?
UCH37 DUB inh: 3.1; Neddyl block: 8.2
